Tests used:
Assay in all cases: isothermal titration calorimetry
Type in all cases: binding
[1] = molecular target: BsSecA (Bacillus subtilis, UniProt P28366)
In short: (§1)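 Full-length native-sequence SecA purified by ion-exchange, hydrophobic and gel-filtration chromatography, then dialysed >18 h against TKM (50 mM Tris-HCl pH 8.0, 50 mM KCl, 5 mM MgCl₂) with 3 buffer changes. Mg-ADP dissolved in final dialysate and titrated at 25 °C into 20 μM WT BsSecA, 30 μM E208Q BsSecA or 10 μM WT EcSecA.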

[2] = molecular target: BsSecA (Bacillus subtilis, UniProt P28366, E208Q)
In short: as §1

[3] = molecular target: EcSecA (Escherichia coli, UniProt P10408)
In short: as §1

Nc1ncnc2c1ncn2[C@@H]1O[C@H](COP(=O)(O)OP(=O)(O)O)[C@@H](O)[C@H]1O [Mg-ADP]
Kd [1]: 180 ± 10 nM
Kd [2]: 7700 ± 300 nM
Kd [3]: 62 ± 4 nM
